Reference: ChEMBL document CHEMBL3044755, “5-Methyl-1,2,3-thiadiazoles synthesized via ugi reaction and their fungicidal and antiviral activities” (J Agric Food Chem, 2010)

Legend:
[1] = test system: Tobacco mosaic virus; experiment: In vivo antiviral activity against Tobacco mosaic virus (TMV) infected tobacco leaves assessed as curative effect at 100 ug/ml treated after viral inoculation measured at 2-3 days after viral challenge; type: functional
In short: (§1)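 Curative test: whole six-leaf tobacco leaves rubbed with TMV (5.88 10-2 μg/mL), dried in greenhouse, then compound smeared on upper three leaves and solvent on lower three as control. Local lesions scored 2-3 days after inoculation, three repetitions. Inhibition (%) = (CK − A)/CK × 100 on mean lesion numbers.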

[2] = test system: Fusarium oxysporum; experiment: Fungicidal activity against Fusarium oxysporum at 50 ug/ml by growth inhibition method; type: functional; details: read-out: GI
In short: (§2)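 Mycelial growth inhibition on potato dextrose agar. The panel covered Alternaria solani, Botrytis cinerea, Cercospora arachidicola, C. beticola, Colletotrichum lagenarium, Fusarium oxysporum, Gibberella zeae, Puccinia triticina, Phytophthora infestans, Physalospora piricola, Pellicularia sasakii and Rhizoctonia solani.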

[3] = test system: Tobacco mosaic virus; experiment: In vivo antiviral activity against Tobacco mosaic virus (TMV) infected tobacco leaves assessed as protective effect at 100 ug/ml treated 12 hr before viral inoculation measured at 2-3 days after viral challenge; type: functional
In short: (§3)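 Six-leaf tobacco; compound solution smeared over whole leaves, dried in greenhouse, then after 12 h TMV (5.88 10-2 μg/mL) rubbed onto upper three leaves, with solvent on lower three leaves as control. Local lesions counted 2-3 days post-inoculation, three repetitions. Inhibition (%) = (CK − A)/CK × 100 from mean lesion numbers.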

[4] = test system: Tobacco mosaic virus; experiment: In vitro antiviral activity against Tobacco mosaic virus (TMV) infected tobacco leaves at 500 ug/ml; type: functional
[5] = test system: Mycosphaerella arachidis; experiment: Fungicidal activity against Mycosphaerella arachidis at 50 ug/ml by growth inhibition method; type: functional; details: read-out: GI; in short: as §2
[6] = test system: Tobacco mosaic virus; experiment: In vitro antiviral activity against Tobacco mosaic virus (TMV) infected tobacco leaves at 200 ug/ml; type: functional
[7] = test system: Alternaria solani; experiment: Fungicidal activity against Alternaria solani at 50 ug/ml by growth inhibition method; type: functional; details: read-out: GI; in short: as §2
[8] = test system: Nicotiana tabacum; experiment: Phytotoxicity against Nicotiana tabacum (tobacco) plant; type: organism-based; details: in vivo
[9] = test system: Tobacco mosaic virus; experiment: In vivo antiviral activity against Tobacco mosaic virus (TMV) infected tobacco leaves assessed as curative effect at 500 ug/ml treated after viral inoculation measured at 2-3 days after viral challenge; type: functional; in short: as §1
[10] = test system: Colletotrichum lagenaria; experiment: Fungicidal activity against Colletotrichum lagenaria at 50 ug/ml by growth inhibition method; type: functional; details: read-out: GI; in short: as §2
[11] = test system: Nicotiana tabacum; experiment: Induction of systemic acquired resistance activity in TMV infected-Nicotiana tabacum (tobacco) leaves at 100 ug/ml; type: functional
In short: (§4)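 Tobacco/TMV system used for systemic acquired resistance induction. Inhibition ratio calculated from mean lesion numbers on inoculated leaves relative to corresponding control. Tiadinil and ribavirin run as controls.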

[12] = test system: Botryosphaeria berengeriana; experiment: Fungicidal activity against Botryosphaeria berengeriana at 50 ug/ml by growth inhibition method; type: functional; details: read-out: GI; in short: as §2
[13] = test system: Tobacco mosaic virus; experiment: In vivo antiviral activity against Tobacco mosaic virus (TMV) infected tobacco leaves assessed as inactivation effect at 500 ug/ml co-treated with virus for 30 min before inoculation onto leaves measured at 2-3 days after viral challenge; type: functional
In short: (§5)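 TMV (5.88 10-2 μg/mL) mixed with equal volume of compound solution for 30 min, then rubbed onto upper three leaves of six-leaf tobacco; solvent on lower three leaves as control. Lesions counted 2-3 days later, three repetitions. Inhibition (%) = (CK − A)/CK × 100 from mean lesion counts.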

[14] = test system: Botrytis cinerea; experiment: Fungicidal activity against Botryotinia fuckeliana at 50 ug/ml by growth inhibition method; type: functional; details: read-out: GI; in short: as §2
[15] = test system: Tobacco mosaic virus; experiment: In vivo antiviral activity against Tobacco mosaic virus (TMV) infected tobacco leaves assessed as inactivation effect at 100 ug/ml co-treated with virus for 30 min before inoculation onto leaves measured at 2-3 days after viral challenge; type: functional; in short: as §5
[16] = test system: Tobacco mosaic virus; experiment: In vivo antiviral activity against Tobacco mosaic virus (TMV) infected tobacco leaves assessed as protective effect at 500 ug/ml treated 12 hr before viral inoculation measured at 2-3 days after viral challenge; type: functional; in short: as §3
[17] = test system: Thanatephorus cucumeris; experiment: Fungicidal activity against Thanatephorus cucumeris at 50 ug/ml by growth inhibition method; type: functional; details: read-out: GI; in short: as §2
[18] = test system: Nicotiana tabacum; experiment: Induction of systemic acquired resistance activity in TMV infected-Nicotiana tabacum (tobacco) leaves at 50 ug/ml; type: functional; in short: as §4
[19] = test system: Cercospora beticola; experiment: Fungicidal activity against Cercospora beticola at 50 ug/ml by growth inhibition method; type: functional; details: read-out: GI; in short: as §2
[20] = test system: Fusarium graminearum; experiment: Fungicidal activity against Fusarium graminearum at 50 ug/ml by growth inhibition method; type: functional; details: read-out: GI; in short: as §2
[21] = test system: Phytophthora infestans; experiment: Fungicidal activity against Phytophthora infestans at 50 ug/ml by growth inhibition method; type: functional; details: read-out: GI; in short: as §2
[22] = test system: Puccinia triticina; experiment: Fungicidal activity against Puccinia triticina at 50 ug/ml by growth inhibition method; type: functional; details: read-out: GI; in short: as §2
[23] = test system: Rhizoctonia solani; experiment: Fungicidal activity against Rhizoctonia solani at 50 ug/ml by growth inhibition method; type: functional; details: read-out: GI; in short: as §2
[24] = test system: Tobacco mosaic virus; experiment: In vitro antiviral activity against Tobacco mosaic virus (TMV) infected tobacco leaves at 100 ug/ml; type: functional

| Compound | Activity [1] | Activity [3] | inhibition at 500 µg/mL [4] | inhibition of growth at 50 µg/mL [5] | inhibition of growth at 50 µg/mL [7] | Activity [8] | Activity [9] | inhibition of growth at 50 µg/mL [10] | Activity [11] | inhibition of growth at 50 µg/mL [12] | Activity [13] | Activity [15] | Activity [16] | inhibition of growth at 50 µg/mL [17] | Activity [18] | inhibition of growth at 50 µg/mL [19] | inhibition of growth at 50 µg/mL [20] | inhibition of growth at 50 µg/mL [21] | inhibition of growth at 50 µg/mL [23] | inhibition at 100 µg/mL [24] | other results |
| --- | --- | --- | --- | --- | --- | --- | --- | --- | --- | --- | --- | --- | --- | --- | --- | --- | --- | --- | --- | --- | --- |
| Cc1cccc(C(C(=O)NC(C)C)N(C(=O)c2nnsc2C)c2ccc(C)c(Cl)c2)c1 (stereo unspecified) | 33% | 14% | 34% | 38% | 44% | Non-toxic | 40% | 13% | 49% | 51% | 82% | 72% | 48% | 63% | 65% | 17% | 37% | 8% |  |  | inhibition of growth at 50 µg/mL [2]: 14%; inhibition at 200 µg/mL [6]: 18%; inhibition of growth at 50 µg/mL [14]: 76% |
| Cc1ccc(N(C(=O)c2nnsc2C)C(C(=O)NC2CCCCC2)c2cccc(O)c2)cc1F (stereo unspecified) | 23% | 43% | 48% | 0% | 0% | Non-toxic | 57% | 0% | 76% | 0% | 67% | 44% | 44% | 0% | 32% | 25% | 14% | 6% | 30% | 25% | inhibition of growth at 50 µg/mL [22]: 0% |
| Cc1cccc(C(C(=O)NC2CCCCC2)N(C(=O)c2nnsc2C)c2ccc(C)c(F)c2)c1 (stereo unspecified) | 29% | 10% | 29% | 0% | 6% | Non-toxic | 38% | 0% | 54% | 0% | 69% | 38% | 8% | 0% | 40% | 25% | 36% | 1% | 37% | 44% | inhibition of growth at 50 µg/mL [22]: 0% |
| Cc1ccc(N(C(=O)c2nnsc2C)C(C(=O)NC(C)C)c2ccccc2C(F)(F)F)cc1F (stereo unspecified) | 32% | 5% | 71% | 9% | 13% | Non-toxic | 44% | 36% | 60% | 0% | 65% | 67% | 44% | 15% | 30% | 13% | 27% | 44% | 17% | 57% | inhibition of growth at 50 µg/mL [22]: 0% |
| Cc1ccc(N(C(=O)c2nnsc2C)C(C(=O)NC2CCCCC2)c2cccc(Cl)c2)cc1F (stereo unspecified) | 0% | 29% | 18% | 27% | 25% | Non-toxic | 40% | 0% | 22% | 8% | 79% | 69% | 67% | 0% | 30% | 25% | 27% | 44% | 39% | 14% | inhibition of growth at 50 µg/mL [22]: 14% |
| Cc1ccc(NC(=O)c2snnc2C)cc1Cl [TIADINIL] | 46% | 57% | 48% | 18% |  | Non-toxic | 58% |  | 52% | 74% | 59% | 42% | 75% | 46% | 50% | 40% | 36% | 46% | 1% | 25% | inhibition of growth at 50 µg/mL [2]: 48%; inhibition of growth at 50 µg/mL [14]: 67% |
| Cc1ccc(N(C(=O)c2nnsc2C)C(C(=O)NC(C)C)c2ccc(O)cc2)cc1F (stereo unspecified) | 28% | 71% | 35% | 0% | 0% | Non-toxic | 55% | 0% | 7% | 0% | 72% | 51% | 76% | 4% | 36% | 0% | 0% | 0% | 0% | 26% | inhibition of growth at 50 µg/mL [22]: 0% |
